# Screening results deposited in PubChem BioAssay by several laboratories.
# NSD2 HMT inh – blocks human histone methyltransferase NSD2 | O96028 | 310,000 tested, 0.54% active | inhibition, % at 12.5 µM | NSD2 peptide methylation, AlphaScreen, 120 min; in the data active means inhibition above about 50%
# SIRT5 block – inhibitors of human sirtuin-5 desuccinylase; Purified SirT5, succinyl-peptide AMC, trypsin-coupled fluorescence; 330,000 tested, 1.1% active; AID 652115; Q9NXA8; inhibition, % at 15 µM; in the data active means inhibition above about 15%
# Target sequence (Q9NXA8 whole entry, looked up): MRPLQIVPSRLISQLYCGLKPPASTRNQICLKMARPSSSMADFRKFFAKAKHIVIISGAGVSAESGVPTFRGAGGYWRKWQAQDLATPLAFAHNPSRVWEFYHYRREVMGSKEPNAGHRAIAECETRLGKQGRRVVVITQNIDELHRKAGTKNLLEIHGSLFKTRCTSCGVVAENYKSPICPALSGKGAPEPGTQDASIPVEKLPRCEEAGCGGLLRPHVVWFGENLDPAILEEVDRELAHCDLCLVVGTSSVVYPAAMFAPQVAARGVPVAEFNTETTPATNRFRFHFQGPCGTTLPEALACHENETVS
# Casp6 inh – blocks human caspase-6 cleavage activity. purified caspase-6, Z-VEID-R110 cleavage fluorescence. inhibition, % at 12.5 µM. 350,000 tested, 0.53% active;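 active means mean inhibition across replicates at least about 35%, with every replicate also reaching that limit, limit read from the data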;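 further: 0% = median of neutral control wells and 100% = no fluorescence left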
# FGF22 binding – shifts melting point of recombinant human FGF22; Q9HCT0; recombinant FGF22 thermal shift, SYPRO orange fluorescence; percent of sucrose octasulfate shift, DMSO zero; activity (Tm shift, normalised), % at 9.99 µM; 340,000 tested, 1.5% active;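 active means mean Tm shift, scaled 0 neutral to 100 positive control, at about 1.3% or above, every replicate too, limit read from the data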
# UCH37 DUB inh – human UCH37 deubiquitinating enzyme inhibition; AID 588478; 330,000 tested, 0.33% active; purified proteasome/UCH37, Ub-AMC cleavage fluorescence; Q9Y5K5; inhibition, % (no concentration beside the values);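 active means mean inhibition over replicate wells above about 20%, limit read from the data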;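 further: 0% = compound-free wells with enzyme and 100% = wells lacking proteasome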
# Target sequence (Q9Y5K5 whole entry, looked up): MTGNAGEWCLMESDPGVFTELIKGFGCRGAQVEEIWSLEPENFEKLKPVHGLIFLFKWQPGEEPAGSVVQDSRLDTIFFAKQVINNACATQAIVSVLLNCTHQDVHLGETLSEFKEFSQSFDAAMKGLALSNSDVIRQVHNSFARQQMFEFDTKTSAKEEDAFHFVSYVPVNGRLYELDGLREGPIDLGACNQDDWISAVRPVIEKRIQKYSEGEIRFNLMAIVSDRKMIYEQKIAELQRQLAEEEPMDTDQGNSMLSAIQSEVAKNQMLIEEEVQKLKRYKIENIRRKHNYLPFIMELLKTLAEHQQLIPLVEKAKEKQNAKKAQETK
#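 Material: human UCH37 enzyme supplied as purified proteasome complex. Measure: % inhibition of Ub-AMC cleavage fluorescence. Medium: pH 7.4 Tris-HCl (50 mM) with ovalbumin, ATP-MgCl2, DTT. Times: 30 min preincubation with enzyme, 25 min cleavage at room temperature. Detection: AMC fluorescence intensity at 355/460 nm.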
# UCH37 reconfirm – reconfirmed inhibitor of human deubiquitinase UCH37; inhibition, % at 20 µM; AID 624100; 480 tested, 27% active; shares compounds with UCH37 DUB inh; Proteasome-bound UCH37, Ub-AMC cleavage fluorescence;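 active means average inhibition over replicates above about 50%, so the earlier screening hit is confirmed, limit read from the data; inactive means the rest, counted as false positives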;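 further: based on cleavage rate fitted by regression over a 30 min kinetic read; 0% = proteasome plus Ub-AMC and 100% = Ub-AMC without proteasome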
# * hit, by the source's call; . = not tested or not shown. This is a sample that favours compounds with a hit; in the whole collection about 2.6% have one here.
SMILES,NSD2 HMT inh,SIRT5 block,Casp6 inh,FGF22 binding,UCH37 DUB inh,UCH37 reconfirm
O=C1CCCC2=C1C1(O)C(=O)c3ccccc3C1(O)O2 (stereo not given),.,.,.,.,65.3*,79.1*
CCOc1cc(/C=N/NC(=O)c2cccnc2)ccc1OCC(N)=O,-0.1,1.4,0.7,-0.1,.,.
COc1ccc(-n2nc(C(=O)NCC(=O)NCCC3=CCCCC3)c3ccccc3c2=O)cc1OC,1.0,-4.6,3.2,0.1,36.3*,54.4*
CC(C)NC(=O)Nc1ccc2c(c1)C(=O)N([C@@H](C)CO)C[C@@H](C)[C@H](CN(C)C(=O)Nc1ccc(C(F)(F)F)cc1)OCCCC[C@H](C)O2,.,7.8,-0.1,0.3,.,.
C[C@@H]1CN([C@H](C)CO)C(=O)c2cc(NC(=O)CCCN(C)C)ccc2O[C@@H]1CN(C)S(=O)(=O)c1ccc(Cl)cc1,.,-0.4,1.1,-0.2,.,.
Cc1cc(N=Nc2ccccc2C(=O)O)c(C)c(C)c1O,24.0,5.4,4.0,0.1,25.4*,39.1
Cc1cccc(OCC(=O)NCC(=O)NN=Cc2ccc(N(C)C)cc2)c1,.,.,.,.,-46.0,.
O=C(O)c1[nH]c2ccc(Cl)cc2c1CCN1C(=O)c2ccccc2C1=O,8.2,0.8,4.2,-0.1,3.3,.
COc1cc2c(cc1OC)C(=S)NC1(CCCC1)C2,-2.2,38.1*,0.3,0.1,2.5,.
CC(C)NC(=O)/C(C#N)=C/c1ccc(N(C)C)o1,5.2,3.4,-1.5,-0.1,32.4*,34.4
CCc1nnc(NC(=O)c2ccc(COc3ccc(C)cc3)o2)s1,-6.2,.,.,.,6.2,.
C[C@@H]1CN([C@H](C)CO)S(=O)(=O)c2ccc(C#CC3CCCC3)cc2O[C@@H]1CN(C)C,.,3.3,0.2,-0.1,.,.
COc1ccc(NC(=O)c2cncc(Br)c2)c(S(=O)(=O)N2CCOCC2)c1,-3.2,.,.,.,35.1*,5.7
COc1ccccc1NC(=O)Nc1ccncc1,-1.9,-5.8,-1.8,42.2,0.7,.
Oc1ccc2ccccc2c1C=NC12CN3CCN(CN(C3)C1)C2,113.1*,.,.,.,73.9*,71.7*
COCCn1c(COc2ccc(C)cc2)nc2ccccc21,-5.3,.,.,.,35.6*,3.1
OCc1c(Cl)nc2ccccn12,-2.2,-6.4,1.8,43.1*,2.3,.
C[C@@H]1CCCCO[C@H](CN(C)S(=O)(=O)c2cn(C)cn2)[C@@H](C)CN([C@@H](C)CO)C(=O)c2cc(NS(=O)(=O)c3ccccc3)ccc2O1,.,-18.6,-2.3,-0.3,.,.
C[C@@H]1CCCCO[C@@H](CN(C)C)[C@@H](C)CN([C@@H](C)CO)C(=O)c2cc(NS(=O)(=O)c3ccc(F)cc3)ccc2O1,.,-1.6,-1.3,0.4,.,.
CC(=O)N(C1=C(N)C(=O)c2ccccc2C1=O)c1ccccc1,.,-11.9,15.8,-0.2,37.2*,48.7
CC(C)C#Cc1ccc([C@@H]2[C@@H](CO)N3C(=O)CN(C(=O)NC4CCCCC4)C[C@@H]23)cc1,.,1.7,-4.6,.,.,.
O=C(O)CC1S/C(=N/N=Cc2ccc(-c3ccccc3[N+](=O)[O-])o2)NC1=O (stereo not given),.,.,.,.,26.2*,28.0
COc1ccc(S(=O)(=O)Nc2ccc3c(c2)CC(=O)N([C@@H](C)CO)C[C@@H](C)[C@@H](CN(C)S(=O)(=O)c2ccc(F)cc2)O3)cc1,.,.,.,-0.5,.,.
O=C(/C=C/c1cccs1)Nc1ccc([N+](=O)[O-])cc1,9.2,.,.,.,5.8,.
Cc1ccccc1S(=O)(=O)NCC[C@H]1CC[C@H](NC(=O)Nc2cccc(F)c2)[C@@H](CO)O1,.,0.2,2.5,-0.1,.,.
SMILES,NSD2 HMT inh,SIRT5 block,Casp6 inh,FGF22 binding,UCH37 DUB inh,UCH37 reconfirm
CCOC(=O)c1ccsc1NC(=O)CCS(=O)(=O)c1ccccc1,-1.2,-5.9,-5.2,0.0,-2.3,.
Cc1noc(C)c1NC(=O)N[C@H]1CC[C@H](CC(=O)Nc2ccccc2)O[C@H]1CO,.,-1.6,-2.5,-0.2,.,.
O=C(NN=C1CC(=NNC(=O)c2ccncc2)c2ccccc21)c1ccncc1,.,.,.,.,45.7*,76.5*
C[C@H](CO)N1C[C@H](C)[C@H](CN(C)Cc2ccc(Oc3ccccc3)cc2)Oc2ccc(NC(=O)CCC(F)(F)F)cc2CC1=O,.,.,.,-0.2,.,.
O=C(O)CC1S/C(=N/N=Cc2ccc(-c3ccc(Cl)cc3[N+](=O)[O-])o2)NC1=O (stereo not given),.,.,.,.,27.8*,17.0
CNC[C@H]1Oc2ccc(NC(=O)C3CCCCC3)cc2C(=O)N([C@@H](C)CO)C[C@@H]1C,.,.,-1.5,0.1,.,.
COC/C=C/C1=CC2=CC(=O)C(C)(OC(=O)c3cnc4ccccc4n3)C(=O)C2=CN1C1CC1 (stereo not given),.,-1.8,5.2,0.0,47.3*,23.8
N#Cc1cn(-c2ccccc2)nc1C(=O)c1ccccc1,-0.7,.,.,.,36.5*,14.9
CCCCCCCCCCCCCCCC[n+]1ccc(C=NO)cc1,.,.,.,.,53.0*,57.0*
Cn1cccc1C=NNC(=O)Cc1ccccc1,.,.,.,.,4.5,.
N#Cc1cccc(NS(=O)(=O)c2ccc(S(=O)(=O)N3CCOCC3)cc2)c1,-0.4,-1.3,-0.2,0.4,0.9,.
COc1ccc(CN(C)C[C@H]2Oc3ccc(NC(=O)CCC(F)(F)F)cc3C(=O)N([C@@H](C)CO)C[C@@H]2C)cc1,.,8.9,0.1,0.2,.,.
O=C(CSc1cccc[n+]1[O-])Nc1ccc(Cl)cc1F,1.6,-14.8,37.3*,-0.2,2.3,.
CCN1/C(=C\C=C(C(C)=O)C(C)=O)Sc2ccccc21,5.4,10.2,.,0.7,38.6*,39.0
CCn1c(SCC(=O)Nc2ccc(NC(C)=O)cc2)nnc1C1CC1,0.5,.,.,.,5.5,.
O=C(O)C(c1ccccc1)N1C(=O)/C(=C\c2ccc(-c3ccccc3Cl)o2)SC1=S (stereo not given),3.4,33.2*,85.7*,0.0,38.4*,100.4*
CCn1cc(C(=O)Nc2ccccc2)c(=O)c2ccc(C)nc21,.,.,.,.,2.6,.
C[C@H](CO)N1C[C@H](C)[C@@H](CN(C)C(=O)c2cc(-c3ccccc3)on2)OCc2cnnn2CCCC1=O,.,1.1,2.1,0.1,.,.
Oc1ccc(N=Nc2ccccc2-c2nn[nH]n2)c(O)c1,18.0,17.3*,14.0,0.3,26.9*,25.8
CCCCCCC12Cc3cc(OC)c(OC)cc3C(O1)C1=C(O2)C(C)(C)CCC1=O (stereo not given),.,.,-4.0,42.9*,.,.
CC(C)=CCC(C)(C)C1OCCN1C(=O)c1ccccc1 (stereo not given),-2.1,.,.,.,63.4*,67.8*
Nc1ccc(C(=O)N(CCO)CCO)cc1,-0.1,1.6,8.3,0.3,3.3,.
O=C(Nc1ccc2c(c1)OCO2)c1ccc(N2CCCC2)c([N+](=O)[O-])c1,9.8,.,.,.,-2.5,.
CCOC(=O)/C(C#N)=C1/C=CN(c2ccc(C)cc2)C=N1,-3.3,.,.,.,11.1,.
Cc1ccccc1OCC(=O)NCc1ccccc1,0.5,-0.3,-0.2,40.9,41.1*,15.4
Cc1ncoc1C(=O)N1CCCC(C(=O)c2cccc(C(F)(F)F)c2)C1 (stereo not given),-1.6,-4.3,0.7,-0.1,5.3,.
